This is an account of results in ChEMBL document CHEMBL1144581, “alpha-Amino acid derivatives as proton pump inhibitors and potent anti-ulcer agents” (2007).

For assay [1], the species on record is Rattus norvegicus. As to the kind of experiment: Inhibition of gastric H+/K(+)-ATPase activity in Sprague-Dawley rat microsomal vesicles at 10 umol. The settings on record: Stomach, Microsome. Format: microsomes. The gist of the method: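 Rat gastric microsomes were prepared by density gradient and differential centrifugation. The medium held 40 mM Tris-HCl pH 7.4, 2 mM MgCl2, 10 mM KCl (water for blank) and […] vesicular protein. Compound was preincubated 30 min at 37 °C. Tris-ATP at 0.3, 1.0 or 3 mM was then added for 20 min and stopped with chilled 10% TCA. Released Pi was read at 530 nm; % inhibition vs control.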

The species entered for assay [2] is Rattus norvegicus. As to the kind of experiment: Antisecretory activity in rat pylorus ligation-induced ulcer model determined by ratio of free acidity inhibition in drug treated to untreated control. The assay is classed as functional. The method, boiled down: (§1)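 Sprague Dawley rats (130-150 g) fasted 24 h with water ad libitum; pylorus ligated through a midline incision under ether anesthesia. Dosing oral, 1 h before ligation. Gastric juice free and total acidity titrated against 0.01 N NaOH, with Topfer's reagent and phenolphthalein as indicators. Values expressed as ratio of percent inhibition, treated vs control group.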

The species entered for assay [3] is Rattus norvegicus. The experiment in a line: Antisecretory activity in rat pylorus ligation-induced ulcer model determined by ratio of total acidity inhibition in drug treated to untreated control. Format: functional. The gist of the method: as §1

Each structure is given as a SMILES string.

A word on the inhibition: it is the drop in the measured response relative to a control, in per cent. Read a high inhibition as a response far below the control. `O=C(N[C@H](CO)C(=O)O)OCc1ccccc1` had an inhibition in assay [1] of 46%. For the same compound, the Activity in assay [2] was 0.36; in assay [3], 0.49.
Taken in the same sequence, the figures for `O=C(O)[C@@H]1CCCN1C(=O)/C=C/c1ccccc1` were 58%, 0.65 and 0.76.
For `O=C(O)[C@@H]1CCC(=O)N1Cc1ccccc1`, the inhibition in assay [1] was 44%. The Activity was 0.86 in assay [2] and 0.93 in assay [3].
On to `COC(=O)[C@@H]1CCCN1C(=O)/C=C/c1ccccc1`, for which, in assay [1], the inhibition was 62%. The Activity in assay [2] was found to be 0.47; in assay [3], 0.59.
The matching figures for `O=C(O)[C@@H]1CCCN1C(=O)Cc1ccccc1`: 92%, 0.41 and 0.38.
Taken in the same sequence, the figures for `O=C(N[C@@H](COCc1ccccc1)C(=O)O)OCc1ccccc1` were 59%, 0.48 and 0.5.
Taken in the same sequence, the figures for `CCOC(=O)[C@@H](NC(=O)OCc1ccccc1)C(O)C#C[Si](C)(C)C` (some centres undefined) were 10%, 1.01 and 1.
In the case of `CC(C)N1C(=O)CC[C@H]1C(=O)OC(C)(C)C`, the inhibition in assay [1] is 52%. Further, the Activity in assay [2] worked out at 0.72; in assay [3], 0.69.
Taken in the same sequence, the figures for `COC(=O)[C@@H]1CCCN1C(=O)c1ccccc1` were 91%, 0.9 and 1.14.
The matching figures for `CC(C)(C)OC(=O)N[C@@H](CO)C(=O)O`: 34%, 0.71 and 0.72.
Compound `CC(C)(C)OC(=O)[C@@H]1CCC(=O)N1Cc1ccccc1Cl` showed an inhibition in assay [1] of 88%. Moreover, the Activity in assay [2] is recorded as 0.17; in assay [3], 0.27.
The matching figures for `COC(=O)[C@@H]1CCCN1C(=O)Cc1ccc(OC)cc1`: 52%, 0.81 and 0.86.
Taken in the same sequence, the figures for `COc1ccccc1CN1C(=O)CC[C@H]1C(=O)O` were 49%, 0.61 and 0.64.
The matching figures for `CC(C)(C)[C@H]1OC(=O)[C@@H]2CCC(=O)N21`: 92%, 0.61 and 0.49.
The compound `Cc1ccc(CN2C(=O)CC[C@H]2C(=O)OC(C)(C)C)cc1` showed an inhibition in assay [1] of 79%. Further, the Activity in assay [2] is reported as 0.48; in assay [3], 0.52.
Taken in the same sequence, the figures for `CCOC(=O)[C@@H](NC(=O)OCc1ccccc1)C(O)/C=C/c1ccccc1` (some centres undefined) were 65%, 0.93 and 0.98.
Taken in the same sequence, the figures for `CC(C)(C)[C@H]1OC(=O)[C@@]2(C3(O)CCCCC3)CCC(=O)N12` were 55%, 0.2 and 0.22.
Taken in the same sequence, the figures for `CCOC(=O)N1CCC[C@H]1C(=O)OC` were 68%, 0.59 and 0.64.
In assay [1], `CC(C)(C)[C@H]1OC(=O)[C@@]2([C@@H](O)c3ccccc3)CCC(=O)N12` displayed an inhibition of 44%. For the same compound, the Activity in assay [2] turned out to be 0.17; in assay [3], 0.27.
Taken in the same sequence, the figures for `O=C(O)[C@H]1CCC(=O)N1Cc1ccccc1` were 55%, 0.46 and 0.51.
Taken in the same sequence, the figures for `O=C(O)[C@@H]1CCC(=O)N1Cc1cccc2ccccc12` were 53%, 0.35 and 0.91.
Taken in the same sequence, the figures for `O=C1CC[C@@H](C(=O)O)N1` [PIDOLIC ACID] were 67%, 0.69 and 0.75.
Compound `O=C(O)[C@@H]1CCC(=O)N1Cc1ccccc1Cl` returned an inhibition in assay [1] of 32%. Besides, the Activity in assay [2] was determined as 0.66; in assay [3] it was 0.51.
In assay [1], `CC(C)(C)OC(=O)[C@@H]1CCC(=O)N1Cc1ccccc1` displayed an inhibition of 92%. Further, the Activity is on record as 0.34 in assay [2] and 0.52 in assay [3].
Taken in the same sequence, the figures for `Cc1ccccc1CN1C(=O)CC[C@H]1C(=O)OC(C)(C)C` were 68%, 0.63 and 0.62.
As to `O=C(O)[C@@H]1CCC(=O)N1Cc1ccccc1Cc1ccccc1`, in assay [1], the inhibition turned out to be 71%. Further, the Activity in assay [2] is on record as 0.48; in assay [3], 0.33.
Taken in the same sequence, the figures for `Cc1ccccc1CN1C(=O)CC[C@H]1C(=O)O` were 46%, 0.92 and 0.89.
Regarding `COC(=O)[C@@H]1CCC(=O)N1Cc1ccc(Cl)cc1`, the inhibition in assay [1] was 46%. The Activity came out at 0.67 in assay [2] and 1.01 in assay [3].
